# Assay results taken from the RNAGym collection of RNA variant scans (doi:10.1126/science.aae0568).
# Fewer inactive variants are shown than the library holds.
# B1: tRNA (parent)
# chain: GUUCCGUUGGCGUAAUGGUAACGCGUCUCCCUCCUAAGGAGAAGACUGCGGGUUCGAGUCCCGUACGGAACG
# Variants of: B1
# Assay: yeast fitness relative to wild type (ratio to wild type); higher = fitter; tRNA-Arg(CCU), competitive growth, 37 C, YPD
# Procedure, shortened: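 Variants of the tRNA-Arg(CCU) gene, chemically synthesised with a 3% per-site mutation rate at 69 sites, were placed at the native genomic locus in Saccharomyces cerevisiae. The pooled strains were competed in YPD at 37°C for 24 hours in six parallel replicates. Gene amplicons from the start population and from each end population were read by 100-nucleotide paired-end sequencing. Darwinian fitness relative to wild type came from changes in genotype frequencies; genotypes needed ≥ 100 starting reads, and estimates < 0.5 were set to 0.5.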
row,Variant,yeast fitness
1,C22U G52A C60U,0.598
2,C22U G52A C61U,≤ 0.5
3,C22U G52C,0.537
4,C22U G52C G68A,≤ 0.5
5,C22U G63A,0.81
6,C22U U26A G67C,≤ 0.5
7,C22U U26C,0.667
8,C22U U28A C55G A57C,≤ 0.5
9,C22U U28C U54A A69U,≤ 0.5
10,C22U U28G A45G A65G,≤ 0.5
11,C22U U28G A45G G67U,≤ 0.5
12,C22U U28G U32A,≤ 0.5
13,C22U U32C,0.902
14,C22U U35C C55A C66U,≤ 0.5
15,C22U U47A A70G,0.536
16,C22U U47G,0.611
17,C22U U54A C55U,0.776
18,C22U U59A C61G,0.547
19,C22U U59C,0.778
20,G23A A36U G39C G68A,≤ 0.5
21,G23A A40G A45C,≤ 0.5
22,G23A A40G G41A A45U G51C,≤ 0.5
23,G23A A42U C61A,≤ 0.5
24,G23A A43C C66G,≤ 0.5

row,Variant,yeast fitness
1,G23A A43C U59A,0.639
2,G23A A43U A65U,≤ 0.5
3,G23A A43U C62U,0.751
4,G23A A45U G56A,0.727
5,G23A C24G A40U A65U,≤ 0.5
6,G23A C27G C55G,≤ 0.5
7,G23A C27U C60G G67A,0.549
8,G23A C29G A45U C60G C61U,0.557
9,G23A C29G A45U C62U,≤ 0.5
10,G23A C29G A57G C66G,≤ 0.5
11,G23A C29G U32G C34G A36G C62U,≤ 0.5
12,G23A C29U C60U A65U,≤ 0.5
13,G23A C30A U64A,≤ 0.5
14,G23A C30G,0.527
15,G23A C30U C33A A43G G48C A57G,≤ 0.5
16,G23A C30U C55G A57C C61A,≤ 0.5
17,G23A C30U U35C,≤ 0.5
18,G23A C30U U35C C62A,≤ 0.5
19,G23A C30U U35C G48C U59A C66U,0.526
20,G23A C30U U35C G67U A69C,≤ 0.5
21,G23A C31A A69C,≤ 0.5
22,G23A C31G G52A,≤ 0.5
23,G23A C31U A57U,≤ 0.5
24,G23A C33G U47A G68A,0.539

row,Variant,yeast fitness
1,G23A C34A,0.523
2,G23A C34A A43U U47C C62G C66A,0.689
3,G23A C34U A43U G44C C60U,≤ 0.5
4,G23A C46U,0.646
5,G23A C46U A65C,0.54
6,G23A C49A U59C C62U A65U A70C,0.524
7,G23A C55U A57C G58A,≤ 0.5
8,G23A C62U A65C,0.582
9,G23A G25A C31U,0.652
10,G23A G39C,0.752
11,G23A G51A C61A C66A,0.545
12,G23A G52A,0.546
13,G23A U26A G50C U53C,≤ 0.5
14,G23A U28C U59C C60G,0.649
15,G23A U47C C55U A69C,≤ 0.5
16,G23A U54A G67A,≤ 0.5
17,G23A U59A,0.791
18,G23C A36C,≤ 0.5
19,G23C A36G,0.625
20,G23C A37G A69C,0.548
21,G23C A37U C46G,≤ 0.5
22,G23C A42C A43C,0.575
23,G23C A42G A69G A70C,≤ 0.5
24,G23C A42U,0.65

row,Variant,yeast fitness
1,G23C A45U A65C,≤ 0.5
2,G23C A70U,0.717
3,G23C C24A C30G A40U U47A G51C C66A A69U,0.525
4,G23C C24U C46U U47C,0.684
5,G23C C27G A45G G52A,0.57
6,G23C C27G C61U,≤ 0.5
7,G23C C29G A43U,≤ 0.5
8,G23C C29G A43U G50A A65C,0.542
9,G23C C29G G67U A69C,≤ 0.5
10,G23C C29U C49A C61U,≤ 0.5
11,G23C C29U G44A C62U,≤ 0.5
12,G23C C30A U64C,≤ 0.5
13,G23C C30G C46U A65G A70U,0.63
14,G23C C30G G39C,0.501
15,G23C C31A A36U,≤ 0.5
16,G23C C31G C60A A70U,0.554
17,G23C C31U G48A C49U,≤ 0.5
18,G23C C33G A42U,0.556
19,G23C C33U,0.544
20,G23C C33U A57U G67A,0.512
21,G23C C34U U47A G58C G67U,0.533
22,G23C C49A U59C A69G,≤ 0.5
23,G23C C55G,≤ 0.5
24,G23C G38A,0.696

row,Variant,yeast fitness
1,G23C G39C,0.53
2,G23C G39C G50A G68C,≤ 0.5
3,G23C G41A A45C A65C,0.583
4,G23C G41C C49U,≤ 0.5
5,G23C G50A,0.726
6,G23C G51C,≤ 0.5
7,G23C G68A,0.719
8,G23C G68U,0.64
9,G23C U28C C29U A69C,≤ 0.5
10,G23C U28G A42C G52C,≤ 0.5
11,G23C U32A C61U,≤ 0.5
12,G23C U53A A65U,≤ 0.5
13,G23C U54C C66U,≤ 0.5
14,G23C U59C,0.583
15,G23U A43U C55G,≤ 0.5
16,G23U A57U,0.614
17,G23U C24G C27U,≤ 0.5
18,G23U C49G A70U,≤ 0.5
19,G23U G63C,0.623
20,G23U U32A U53A C55G,≤ 0.5
21,C24A A36C G52C C66U,0.761
22,C24A A36U C55A C66U,≤ 0.5
23,C24A A40C A69C,≤ 0.5
24,C24A A40G C66U,≤ 0.5

row,Variant,yeast fitness
1,C24A A40U C49U C62A C66A,≤ 0.5
2,C24A A42C,0.713
3,C24A A42C G67C A70U,≤ 0.5
4,C24A A42C U47A G63C A69C,≤ 0.5
5,C24A A42C U64C,≤ 0.5
6,C24A A42G G63A,≤ 0.5
7,C24A A42G G63A U64A,≤ 0.5
8,C24A A43C A69U,≤ 0.5
9,C24A A45G A57U C62U,≤ 0.5
10,C24A A57U,0.681
11,C24A A70U,0.596
12,C24A C27A U28A C55G,≤ 0.5
13,C24A C27A U28A G67U,≤ 0.5
14,C24A C27U A40U A57C,0.512
15,C24A C29A G44A C46G G50A A65U,0.556
16,C24A C29G A43C A70C,≤ 0.5
17,C24A C29G A45G,≤ 0.5
18,C24A C29G U54A,0.568
19,C24A C29U C30U,≤ 0.5
20,C24A C30U,0.538
21,C24A C30U A45G A57U,0.6
22,C24A C30U C33A G41C A42U,≤ 0.5
23,C24A C31U G51A C62A,≤ 0.5
24,C24A C31U U53A,0.786

row,Variant,yeast fitness
1,C24A C33A C46U,0.534
2,C24A C33G A40C C55U,0.888
3,C24A C33U C62U,≤ 0.5
4,C24A C34U A43U C49G C62G,≤ 0.5
5,C24A C49U C55U,≤ 0.5
6,C24A C60U,0.543
7,C24A C60U C61G G67A,0.614
8,C24A C62A,0.598
9,C24A G39A,0.66
10,C24A G44A,0.7
11,C24A G48A U53G G63C,≤ 0.5
12,C24A G51A,0.53
13,C24A G52A,0.752
14,C24A G63C A69C,0.621
15,C24A G68C,0.643
16,C24A U26A C55A C66U,≤ 0.5
17,C24A U26C,0.678
18,C24A U26G A43C A70G,≤ 0.5
19,C24A U26G A43C G68C,≤ 0.5
20,C24A U26G C30G A43U C62U,0.549
21,C24A U26G G56C,≤ 0.5
22,C24A U32C C62U,≤ 0.5
23,C24A U59A C61U,0.567
